T cruzi repl: T. cruzi replication inhibition | actives 1.4% (n = 300,000) | T. cruzi beta-gal in NIH3T3, luminescence, 90 h | inhibition, % (test concentration not listed);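 active means mean inhibition across valid replicates above about 55%, limit read from the data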;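 further: signal also drops with host cell toxicity which is not excluded here; 0% = plate median of DMSO wells and 100% = zero luminescence signal; higher percent means less beta-gal luminescence so fewer parasites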
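System: Mouse NIH/3T3 fibroblasts infected with β-gal-expressing T. cruzi Tulahuen C4 | Quantity: NIH/3T3 cells, 5,000 per well | Reagent: 5000 reporter trypomastigotes per well | Dosing: Compound pinned at 50 nL/well, DMSO | Schedule: 3 h host attachment, then at least 90 h co-culture | Detection: GalScreen luminescence, 60 min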
Mdm2-MdmX inh: inhibitors of human Mdm2/MdmX interaction; SaOS-2 split-luciferase Mdm2/MdmX complementation, luminescence; actives 3% (n = 330,000); inhibition, % at 8 µM; O15151+Q00987;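 active means inhibition of at least 50% at 8 µM in the primary screen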
Target sequence (O15151 whole entry, looked up): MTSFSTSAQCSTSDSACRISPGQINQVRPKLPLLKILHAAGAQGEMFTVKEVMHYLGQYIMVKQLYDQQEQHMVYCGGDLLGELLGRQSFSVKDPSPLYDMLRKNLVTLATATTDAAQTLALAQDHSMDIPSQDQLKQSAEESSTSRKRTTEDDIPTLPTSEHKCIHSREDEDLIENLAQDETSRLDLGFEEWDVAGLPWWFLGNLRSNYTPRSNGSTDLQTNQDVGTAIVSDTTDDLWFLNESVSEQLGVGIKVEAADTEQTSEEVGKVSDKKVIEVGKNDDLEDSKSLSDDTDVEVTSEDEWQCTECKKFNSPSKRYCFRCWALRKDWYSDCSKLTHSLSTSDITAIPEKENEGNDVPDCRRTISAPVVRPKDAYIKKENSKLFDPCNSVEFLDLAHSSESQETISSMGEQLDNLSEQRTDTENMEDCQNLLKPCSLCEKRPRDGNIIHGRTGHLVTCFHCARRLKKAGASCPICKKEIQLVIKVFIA
Target sequence (Q00987 whole entry, looked up): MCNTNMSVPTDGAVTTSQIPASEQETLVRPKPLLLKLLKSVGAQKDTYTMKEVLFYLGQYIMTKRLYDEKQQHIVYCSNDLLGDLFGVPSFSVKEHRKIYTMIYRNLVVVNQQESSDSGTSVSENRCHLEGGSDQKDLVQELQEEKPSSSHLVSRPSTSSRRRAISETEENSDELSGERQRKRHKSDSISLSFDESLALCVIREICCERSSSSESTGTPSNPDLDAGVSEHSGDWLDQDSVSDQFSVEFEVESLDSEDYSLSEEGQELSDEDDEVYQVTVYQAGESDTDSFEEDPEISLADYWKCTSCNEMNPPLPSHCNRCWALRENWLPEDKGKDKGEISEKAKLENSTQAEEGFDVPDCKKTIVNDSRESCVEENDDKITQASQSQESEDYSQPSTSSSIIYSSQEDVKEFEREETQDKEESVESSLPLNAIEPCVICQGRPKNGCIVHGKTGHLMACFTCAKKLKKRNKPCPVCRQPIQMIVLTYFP
SKKanGAS inh: SKKanGAS growth inhibition; inhibition, % at 7.5 µM; AID 1662; S. pyogenes SKKanGAS, kanamycin growth, BacTiter-Glo, 6 h; actives 1.3% (n = 300,000);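 active means mean replicate score, as percent of positive control median, at least 50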;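 further: strain carries kanamycin resistance gene driven by streptokinase promoter and grows in 40 µg/ml kanamycin; loss of luminescence reflects streptokinase promoter inhibition or plain growth inhibition; 0% = median of DMSO wells and 100% = positive control at its reference dose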
aSyn 5UTR inh: MLPCN primary screen, SNCA 5' untranslated region | actives 0.82% (n = 300,000) | alpha-synuclein 5'UTR reporter, inhibitor activity | inhibition, % (tested at 7.5 µM) | AID 1813; in the data active means inhibition above about 60%;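 further: H4 neuroglioblastoma cells stably carrying SNCA 5'UTR luciferase fusion; 0% = DMSO wells and 100% = positive control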
CSC inhib: cancer stem cell inhibition | cancer stem cell-like cells viability, luminescence | actives 1.1% (n = 300,000) | inhibition, % at 7.5 µM | AID 2717; in the data active means inhibition above about 75%; tested in HMLE shEcad cells
Numbers without * were called inactive; / = not tested or not shown. This is a sample that favours compounds with a hit; in the whole collection about 5.4% have one here.

SMILES	T cruzi repl	Mdm2-MdmX inh	SKKanGAS inh	aSyn 5UTR inh	CSC inhib
COc1ccc(NC(=O)CCNS(=O)(=O)c2cccc3nsnc23)c(OC)c1	3	-11	-1	-30	-3
O=C(OC(C(=O)NCc1ccco1)c1ccc(Cl)cc1)c1cccs1 (centres undefined)	0	-13	10	6	-11
Cc1ccc(/C=C/C(=O)NC2CCCCCCC2)o1	-7	-5	5	-2	145*
Cc1ccc(C(=O)c2sc(Nc3ccccc3)c(C#N)c2N)cc1	-3	39	-9	15	45
Oc1c(Br)cc(Br)cc1/C=N/Nc1ccc(Cl)nn1	55*	/	84*	97*	100*
CCc1ccc(S(=O)(=O)Nc2ccc(O)c3c(=O)cc(-c4ccccc4Cl)oc23)cc1	-1	28	40	-9	15
COc1ccc(-c2cc(-c3ccc(Cl)cc3)c(C#N)c(SCC(=O)O)n2)cc1	19	8	49	-6	49
Clc1ccc2nc(-c3cccc(SC4CCCCC4)c3)c(NCc3ccccc3)n2c1	26	12	16	-4	56
Cc1ccc(CNC(=O)CCc2ccc(S(=O)(=O)NC3CCCCC3)cc2)cc1	-5	23	-6	8	-7
CC[C@]12c3[nH]c4ccc(Cl)cc4c3CCN1C(=O)[C@@H](CC(=O)NCCCn1ccnc1)C[C@@H]2C(=O)N1CCN(C(=O)c2ccco2)CC1	/	-8	/	/	/
Cc1cccc(CCN=c2c([N+](=O)[O-])nn(-c3ccccc3)n2O)c1	43	17	17	-1	-3
COc1ccc2cc(/C(C)=N/NC(=S)Nc3cc(S(=O)(=O)N4CCOCC4)ccc3N3CCOCC3)ccc2c1	69*	33	12	-13	-2
Cc1nc2c(C(=O)Nc3ccc(N4CCCC(O)C4)cc3)snc2c(=O)[nH]1 (centres undefined)	-9	16	59*	-3	13
COc1ccc(-n2nc(C(=O)NCC(=O)Nc3cccc(NC(C)=O)c3)c3ccccc3c2=O)cc1	-15	10	1	-5	-20
COc1ccc(Cl)c2sc(N3CCN(C(C)=O)CC3)nc12	-1	9	-6	16	-7
CCN(CC)CCN(C(=O)c1ccc2c(c1)CCCC2)c1nc2ccc(F)cc2s1	55*	1	-3	-44	18
C/C(=C\C(=O)c1ccccc1)Nc1ccc(N2CCOCC2)cc1	64*	-16	-2	-63	16
Cc1cccc(-c2nc(C#N)c(NC3CCCCC3)o2)c1	15	-80	3	-171	99*
Cc1ccc(OCCN2CCN(c3nc(NCc4ccco4)c4ccccc4n3)CC2)cc1	70*	23	3	18	112*
CCN(CC)C(=O)Cn1cc(C(=O)C(=O)N2CCN(c3ccc([N+](=O)[O-])cc3)CC2)c2ccccc21	7	33	15	9	7
O=C(Nc1nc2c(s1)COc1ccccc1-2)c1cccs1	-9	30	19	-104	21
Cc1cccc(/N=C/c2sc3ccccc3c2O)n1	8	12	18	-32	13
COc1ccc(OC)c(/C=C2/Sc3ccccc3C2=O)c1	13	-5	-9	-26	/
Cc1cc2nc3ccc(=[N+](C)C)cc-3sc2cc1N	69*	/	-15	91*	/
COc1ccc(CCN2C(=S)N(C)C(=O)C2CC(=O)Nc2ccc(OC)cc2)cc1 (centres undefined)	3	0	-7	18	97*
SMILES	T cruzi repl	Mdm2-MdmX inh	SKKanGAS inh	aSyn 5UTR inh	CSC inhib
Cc1cc2nc(CCN(Cc3cccnc3)C(=S)Nc3ccc(F)cc3)[nH]c2cc1C	61*	-23	-2	16	/
O=C(CCCN1C(=O)/C(=C\c2cccs2)SC1=S)Nc1cc([N+](=O)[O-])ccc1O	-21	29	73*	-38	28
CCCn1c(SCC(=O)Nc2ccccc2C(=O)NC2CC2)n[nH]c1=O	/	2	/	/	-3
O=C(COc1ccc(Cl)cc1)Nc1nnc(-c2ccc3c(c2)CCCC3)o1	-9	-49	97*	-53	23
C(=C\c1nc2ccccc2[nH]1)/c1ccccc1	-6	-27	22	47	82*
CC[n+]1c(/C=C2\Sc3ccccc3N2C)ccc2cccc(C)c21	63*	/	69*	116*	/
CCOc1ccccc1/C=C(\C#N)C1=CCCC1	2	14	5	13	/
COc1ccc(C(C)=O)cc1CSc1ccc2c(c1)OCCO2	2	28	1	9	1

Source: PubChem (several laboratories)
